What was measured:
[1] = tested on: Human immunodeficiency virus 1; assay: Antiviral activity against HIV1 […] in human HeLaP4 cells assessed as beta-galactosidase activity after 72 hrs; format: functional, organism-based; settings: Human immunodeficiency virus 1, HeLaP4, 72 h
Procedure, shortened: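 Virus (HIV-1 pNL4-3) made by transfecting P4 cells with the genomic clone. Infected CEM4fx cells in triplicate grown with increasing drug concentrations for 3 days. Supernatants collected at 72 h were used to infect HeLa-CD4-β-gal (P4) reporter cells for 24 h. Cells were lysed (50 mM 2-mercaptoethanol, 10 mM MgSO4, 25 mM EDTA, 0.125% NP40), incubated with CPRG, and read at 570 nm. Replicates averaged.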

[2] = Therapeutic index, ratio of CC50 for human HeLaP4 cells to EC50 for HIV1 […]; format: cell-based; settings: read-out: Ratio CC50/EC50
[3] = Cytotoxicity gainst human HeLaP4 cells after 3 days by MTT assay; format: cell-based
[4] = target: Human immunodeficiency virus type 1 integrase (Human immunodeficiency virus 1, UniProt Q7ZJM1); assay: Inhibition of HIV1 integrase after 1 hr by ELISA
Human immunodeficiency virus type 1 integrase, sequence (Q7ZJM1 whole entry): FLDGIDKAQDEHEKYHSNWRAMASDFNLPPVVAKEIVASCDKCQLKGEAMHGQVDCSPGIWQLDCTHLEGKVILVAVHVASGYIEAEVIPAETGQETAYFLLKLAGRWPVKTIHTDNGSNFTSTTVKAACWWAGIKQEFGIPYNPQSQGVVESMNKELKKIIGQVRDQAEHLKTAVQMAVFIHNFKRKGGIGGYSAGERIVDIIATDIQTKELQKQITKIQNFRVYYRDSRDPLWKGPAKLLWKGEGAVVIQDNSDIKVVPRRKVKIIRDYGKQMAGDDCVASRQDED
Procedure, shortened: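 ELISA with annealed oligos (7 nM): a 3′-biotin strand and a 5′-digoxigenin complementary strand. Integrase was diluted in 750 mM NaCl, 10 mM Tris pH 7.6, 10% glycerol, 1 mM β-mercaptoethanol, 0.1 mg/mL BSA. Reaction in 10 mM MgCl₂, 5 mM DTT, 20 mM HEPES pH 7.5, 5% PEG, 15% DMSO, 1 h at 37 °C. Detection by immunosorbent assay on avidin-coated plates.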

[5] = Therapeutic index, ratio of CC50 for human MT4 cells to EC50 for HIV1 3B; format: cell-based; settings: read-out: Ratio CC50/EC50
Procedure, shortened: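 MT-4 cells were infected with 100–300 CCID₅₀ of HIV-1 IIIB, with the CCID₅₀ titrated on MT-4 cells. Drugs were added as fivefold serial dilutions. Protection from virus-induced cytopathic effect was read by MTT reduction to formazan, giving EC₅₀, and CC₅₀ was determined in parallel.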

MT4 = assay: Cytotoxicity gainst human MT4 cells after 3 days by MTT assay; format: cell-based; settings: MT4, 72 h
Procedure, shortened: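 MT-4 cells in the MT-4/MTT format. CC50 determined in parallel with the antiviral EC50 using the MTT formazan read-out.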

[6] = tested on: Human immunodeficiency virus 1; assay: Antiviral activity against HIV1 3B infected in human MT4 cells assessed as inhibition of virus-induced cytopathic effect by MTT assay; format: functional; settings: Human immunodeficiency virus 1, 3B
Procedure, shortened: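 HIV-1 IIIB stock titred on MT-4 cells to find CCID50. MT-4 cells infected with 100–300 CCID50 in the presence of fivefold serial drug dilutions. Protection from virus-induced cytopathic effect read by MTT reduction to formazan, measured spectrophotometrically. EC50 taken as the concentration giving 50% protection.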

SMILES	IC50 [4]	also measured
Oc1ccc(-c2ccc3cc(O)c(O)cc3c2)cc1O		EC50 [1]: 9.9 µM; selectivity ratio [2]: 5; CC50 at 72 h [3]: 51 µM
Oc1ccc(-c2ccc3c(O)c(O)ccc3c2)cc1	8.1 µM	
Oc1ccc2cc(-c3ccccc3C(F)(F)F)ccc2c1O	6 µM	
Oc1ccc2cc(-c3cccc(C(F)(F)F)c3)ccc2c1O	10 µM	
Oc1ccc2cc(-c3ccc(C(F)(F)F)cc3)ccc2c1O	10 µM	
Oc1ccc2cc(-c3ccccc3F)ccc2c1O	7.3 µM	
O=C1C(=O)c2cc(-c3cc(O)c(O)c(O)c3)ccc2C(Oc2c(O)cc(-c3ccc4cc(O)c(O)c(O)c4c3)cc2O)=C1O	0.85 µM	selectivity ratio [5]: 19; EC50 [1]: 1.15 µM; selectivity ratio [2]: 74; CC50 at 72 h [3]: 85 µM
Oc1ccc2cc(-c3cccc(F)c3)ccc2c1O	9.6 µM	
Oc1ccc2cc(-c3ccc(F)cc3)ccc2c1O	8 µM	
Oc1ccc(-c2ccc3c(O)c(O)ccc3c2)cc1O	2.2 µM	EC50 [1]: 40 µM; CC50 at 72 h [3]: > 100 µM
Oc1ccc2cc(-c3ccccc3)ccc2c1O	6 µM	
Oc1ccccc1-c1ccc2c(O)c(O)ccc2c1	10 µM	
Oc1cccc(-c2ccc3c(O)c(O)ccc3c2)c1	4.8 µM	
Oc1cccc(-c2ccc3c(O)c(O)ccc3c2)c1O	1 µM	EC50 [1]: > 100 µM; CC50 at 72 h [3]: > 100 µM
Oc1cc(-c2ccc3cc(O)c(O)c(O)c3c2)cc(O)c1O	0.5 µM	CC50 (MT4): > 1 µM; EC50 [6]: 1 µM

Reference: ChEMBL document CHEMBL1177673, “New 2-arylnaphthalenediols and triol inhibitors of HIV-1 integrase--discovery of a new polyhydroxylated antiviral agent” (Bioorg Med Chem, 2010)
